In series [1] the test system is Candida albicans. In words: Antifungal activity against fluconazole-resistant Candida albicans 100 assessed as fungal growth inhibition by CLSI protocol based method.
Series [2] relates to Candida albicans. Kind of series: Antifungal activity against Candida albicans ATCC SC5314 assessed as fungal growth inhibition by CLSI protocol based method. Format: functional.
Series [3] concerns Candida albicans. Kind of series: Antifungal activity against Candida albicans CPCC400616 assessed as fungal growth inhibition by CLSI protocol based method. Format: functional.
Series [4] concerns Candida albicans. Kind of series: Anti-biofilm activity in Candida albicans CPCC400616 assessed as inhibition of biofilm formation incubated for 24 hrs by XTT assay. Format: functional. Put shortly: (§1)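 C. albicans CPCC400616 suspension placed in wells at 37 °C. Non-adherent cells and medium were removed at 3, 6, 18 or 24 h and wells washed with PBS. Compounds were added at a range of concentrations in fresh RPMI 1640 and incubated a further 24 h at 37 °C. Biofilm metabolic activity was read by XTT reduction.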
(In general: Formazan colour is commonly taken as a measure of viable cells.)

Series [5] in a line: Metabolic stability in human plasma assessed as parent compound remaining after 120 mins by LC-MS/MS analysis. As to conditions: read-out: Stability. Format: ADME, cell-free.
Series [6] deals with Candida parapsilosis. Kind of series: Antifungal activity against Candida parapsilosis GIM2.190 assessed as fungal growth inhibition by CLSI protocol based method. Format: functional. The settings on record: Lodderomyces parapsilosis.
The subject of series [7] is Candida albicans. Kind of series: Anti-biofilm activity in Candida albicans CPCC400616 assessed as inhibition of biofilm formation incubated for 18 hrs by XTT assay. Format: functional. Summed up: as §1
A short description of series [8]: Metabolic stability in human plasma assessed as half life after 60 mins by LC-MS/MS analysis. Format: ADME, cell-free.
The subject of series [9] is Candida albicans. Kind of series: Antifungal activity against fluconazole-resistant Candida albicans 901 assessed as fungal growth inhibition by CLSI protocol based method.
For series [10], the system named is Cryptococcus neoformans. In words: Antifungal activity against Cryptococcus neoformans CGMCC2.3161 assessed as fungal growth inhibition by CLSI protocol based method. Format: functional.
Series [11] relates to A549. Kind of series: Cytotoxicity against human A549 cells assessed as reduction in cell viability measured after 96 hrs by MTT assay. Format: ADME, cell-based. The settings on record: A549, 96 h.
For series [12], the system named is Candida albicans. In words: Antifungal activity against fluconazole-resistant Candida albicans 632 assessed as fungal growth inhibition by CLSI protocol based method.
The subject of series [13] is THLE-2. In words: Cytotoxicity against human THLE-2 cells assessed as reduction in cell viability measured after 96 hrs by MTT assay. Format: ADME, cell-based. The settings on record: THLE-2, 96 h.
The test system of series [14] is Candida albicans. In words: Antifungal activity against fluconazole-resistant Candida albicans 103 assessed as fungal growth inhibition by CLSI protocol based method.
Series [15] has as its system Pichia kudriavzevii. In words: Antifungal activity against Candida krusei GIM2.1 assessed as fungal growth inhibition by CLSI protocol based method. Format: functional.
For series [16], the system named is Candida albicans. Kind of series: Antifungal activity against fluconazole-resistant Candida albicans 904 assessed as fungal growth inhibition by CLSI protocol based method.
Series [17] concerns Candida albicans. In words: Anti-biofilm activity in Candida albicans CPCC400616 assessed as inhibition of biofilm formation incubated for 6 hrs by XTT assay. Format: functional. Summed up:
as §1

Series [18] has as its system Nakaseomyces glabratus. In words: Antifungal activity against Candida glabrata assessed as fungal growth inhibition by CLSI protocol based method. Format: functional.
Series [19] has as its system Candida albicans. Kind of series: Fungicidal activity against Candida albicans ATCC SC5314 assessed as inhibition of visible fungal growth measured after 48 hrs. Format: functional.
Series [20] has as its system Candida tropicalis. In words: Antifungal activity against Candida tropicalis CGMCC 2.3739 assessed as fungal growth inhibition by CLSI protocol based method. Format: functional.
The test system of series [21] is Candida albicans. Kind of series: Antifungal activity against fluconazole-resistant Candida albicans 311 assessed as fungal growth inhibition by CLSI protocol based method.
Series [22] in a line: Metabolic stability in human plasma assessed as parent compound remaining after 60 mins by LC-MS/MS analysis. Format: ADME, cell-free. The settings on record: read-out: Stability.
Series [23] has as its system MCF7. Kind of series: Cytotoxicity against human MCF7 cells assessed as reduction in cell viability measured after 96 hrs by MTT assay. Format: ADME, cell-based. The settings on record: MCF7, 96 h.
Series [24] deals with Candida albicans. In words: Anti-biofilm activity in Candida albicans CPCC400616 assessed as inhibition of biofilm formation incubated for 3 hrs by XTT assay. Format: functional. Put shortly: as §1
Series [25] deals with CYP2D6 (Homo sapiens, UniProt P10635). In words: Inhibition of CYP2D6 in human liver Microsome using dextromethorphan as substrate preincubated for 10 mins followed by NADPH addition and further incubated for 10 mins as substrate by LC-MS/MS analysis relative to control. The settings on record: liver microsomes, probe dextromethorphan. A general note: Liver microsomes are a subcellular fraction often used to study metabolism.

Converted amounts (≈) assume the structure as drawn. Bounds are passed on as bounds.

What is called MIC is the lowest concentration that inhibits growth of the organism. In general, half-life refers to how long it takes for the measured level to halve. As a reminder, the IC50 is the concentration that inhibits the measured activity by half. The term MFC denotes the smallest concentration meeting the test's criterion for killing the fungus. One may read the inhibition as the percentage by which the read-out fell short of the control. A higher inhibition goes with a response far below the control.

Chain of CYP2D6 (P10635 whole entry): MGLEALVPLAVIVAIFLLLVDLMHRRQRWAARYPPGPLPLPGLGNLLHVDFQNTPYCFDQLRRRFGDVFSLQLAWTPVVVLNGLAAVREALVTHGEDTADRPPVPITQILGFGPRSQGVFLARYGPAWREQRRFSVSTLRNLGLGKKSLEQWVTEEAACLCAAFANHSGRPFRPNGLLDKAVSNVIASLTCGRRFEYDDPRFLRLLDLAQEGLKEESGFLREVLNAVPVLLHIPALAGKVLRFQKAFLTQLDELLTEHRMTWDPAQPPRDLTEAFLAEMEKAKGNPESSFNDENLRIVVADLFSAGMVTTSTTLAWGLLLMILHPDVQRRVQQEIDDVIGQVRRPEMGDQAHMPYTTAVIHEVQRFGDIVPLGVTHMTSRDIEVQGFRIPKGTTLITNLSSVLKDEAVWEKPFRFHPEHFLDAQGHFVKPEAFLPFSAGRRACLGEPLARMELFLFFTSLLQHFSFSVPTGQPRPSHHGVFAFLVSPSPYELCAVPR

As for `O=C(NC(Cn1ccnc1)C(=O)c1cccc(F)c1)c1ccc(-c2ccc(Cl)cc2)s1` (stereo not drawn), the MIC was found to be 2 µg/mL (≈ 4.41 µM) in [1]; 0.06 µg/mL (≈ 0.132 µM) in series [2]; 0.125 µg/mL (≈ 0.275 µM) in series [3]; 0.5 µg/mL (≈ 1.1 µM) in series [6]; 2 µg/mL (≈ 4.41 µM) in series [9]; 0.25 µg/mL (≈ 0.551 µM) in series [10]. Moreover, the MIC in [12] is 0.5 µg/mL (≈ 1.1 µM); in series [14], 2 µg/mL (≈ 4.41 µM); in [15] it was 0.25 µg/mL (≈ 0.551 µM); in series [16] it was 2 µg/mL (≈ 4.41 µM); in [18], 1 µg/mL (≈ 2.2 µM); in [20], 0.125 µg/mL (≈ 0.275 µM). The MIC in series [21] was determined as 1 µg/mL (≈ 2.2 µM). For the same compound, the MBIC50 is above 64 µg/mL in series [4], above 64 µg/mL in series [7], 16 µg/mL in series [17] and 2 µg/mL in series [24]. Moreover, the remaining at 2 h in series [5] was 47.1%. Further, the half-life in [8] was 1.85 h. The IC50 was 26.5 µM in series [11], 4.81 µM in [13] and above 30 µM in [23]. For the same compound, the minimum fungicidal concentration (MFC) in series [19] stood at 25 µg/mL (≈ 55.1 µM). The remaining at 1 h in [22] was determined as 73.4%.

For `CCC(C)n1ncn(-c2ccc(N3CCN(c4ccc(OCC5COC(Cn6cncn6)(c6ccc(Cl)cc6Cl)O5)cc4)CC3)cc2)c1=O` (stereo not drawn) [ITRACONAZOLE], the minimum inhibitory concentration (MIC) in [2] is 0.03 µg/mL (≈ 0.0425 µM); in series [3], 0.03 µg/mL (≈ 0.0425 µM); in series [6], 0.125 µg/mL (≈ 0.177 µM); in [10], 0.125 µg/mL (≈ 0.177 µM); in [15], 0.125 µg/mL (≈ 0.177 µM); in series [18], 0.125 µg/mL (≈ 0.177 µM). In addition, the minimal inhibitory concentration (MIC) in [20] worked out at 0.03 µg/mL (≈ 0.0425 µM). Further, the MBIC50 is above 64 µg/mL in series [4], above 64 µg/mL in series [7], 32 µg/mL in [17] and 16 µg/mL in series [24]. For the same compound, the IC50 in series [11], in series [13] and in series [23] was above 30 µM in each case. Also, in series [19], the minimum fungicidal concentration (MFC) came out at 16 µg/mL (≈ 22.7 µM).

As for `C[C@@H](c1ncncc1F)[C@](O)(Cn1cncn1)c1ccc(F)cc1F` [VORICONAZOLE], the MIC is 0.06 µg/mL (≈ 0.172 µM) in series [2]; 0.125 µg/mL (≈ 0.358 µM) in series [3]; 0.06 µg/mL (≈ 0.172 µM) in series [6]; 0.06 µg/mL (≈ 0.172 µM) in series [10]; 0.125 µg/mL (≈ 0.358 µM) in series [15]; 0.125 µg/mL (≈ 0.358 µM) in series [18]. Further, in series [20], the minimal inhibitory concentration (MIC) was 0.06 µg/mL (≈ 0.172 µM). Besides, the MBIC50 in series [4] is above 64 µg/mL; in [7] it was above 64 µg/mL; in series [17] it was 32 µg/mL; in series [24] it was 16 µg/mL. In addition, the half-inhibitory concentration (IC50) in series [11], in series [13] and in series [23] was above 30 µM each time. Further, the MFC in [19] amounted to 8 µg/mL (≈ 22.9 µM).

`C=C[C@H]1C[N@@]2CC[C@H]1C[C@@H]2[C@@H](O)c1ccnc2ccc(OC)cc12` [QUINIDINE] came in with an inhibition at 10 min in series [25] of 96.2%.

As for `O=C(NC(Cn1ccnc1)C(=O)c1ccccc1)c1ccc(-c2ccc(C(F)(F)F)cc2)s1` (stereo not drawn), the MIC is above 64 µg/mL in series [1]; 0.125 µg/mL (≈ 0.266 µM) in [2]; 2 µg/mL (≈ 4.26 µM) in series [3]; 4 µg/mL (≈ 8.52 µM) in series [6]; 4 µg/mL (≈ 8.52 µM) in series [9]; above 64 µg/mL in [10]. Also, the minimal inhibitory concentration (MIC) is above 64 µg/mL in series [12]; 2 µg/mL (≈ 4.26 µM) in [14]; 16 µg/mL (≈ 34.1 µM) in series [15]; 2 µg/mL (≈ 4.26 µM) in series [16]; 8 µg/mL (≈ 17 µM) in [18]; 0.125 µg/mL (≈ 0.266 µM) in series [20]. In series [21], the MIC is 4 µg/mL (≈ 8.52 µM).

Source of the values: ChEMBL document CHEMBL4828738, “Design, synthesis and evaluation of novel 5-phenylthiophene derivatives as potent fungicidal of Candida albicans and antifungal reagents of fluconazole-resistant fungi” (Eur J Med Chem, 2021).
